The source made the active and inactive calls. The calls are words filed in the database; no cut-off is given here.
Experiments:
[1] = target: T1, Amyloid-beta precursor protein (Homo sapiens, UniProt P05067); assay: Displacement of [125I]IMPY from beta amyloid in human corpse AD brain
[2] = target: T1, Amyloid-beta precursor protein; assay: Ability for neuropathological staining of cerebrovascular amyloid plaque in human corpse AD brain; format: functional
In short: (§1)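 Postmortem temporal cortex from two AD cases, 5 µm paraffin serial sections deparaffinized in xylene/ethanol, washed in water then PBS, immersed in compound solution at various concentrations (50% ethanol in PBS above 0.5 mM), PBS wash 15 min, mounted; viewed by fluorescence microscopy (G-filter); serial sections immunostained for Aβ and tau with DAB.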

[3] = target: T1, Amyloid-beta precursor protein; assay: Labelling of accumulated amyloid plaque in Tg2576 transgenic mouse brain hippocampus expressing human APP after 30 mins; format: functional, tissue-based; details: tested as the 11C-labelled form
[4] = target: T1, Amyloid-beta precursor protein; assay: Ability for neuropathological staining of amyloid plaque in human corpse AD brain temporal cortex; format: functional, tissue-based; in short: as §1
[5] = target: T1, Amyloid-beta precursor protein; assay: Labelling of accumulated amyloid plaque in Tg2576 transgenic mouse brain cerebral cortex expressing human APP after 30 mins; format: functional, tissue-based; details: tested as the 11C-labelled form
[6] = target: Microtubule-associated protein tau (Homo sapiens) (UniProt P10636); assay: Ability for neuropathological staining of neurofibrillary tangles in human corpse AD brain temporal cortex
Microtubule-associated protein tau (Homo sapiens), sequence (P10636 whole entry, looked up): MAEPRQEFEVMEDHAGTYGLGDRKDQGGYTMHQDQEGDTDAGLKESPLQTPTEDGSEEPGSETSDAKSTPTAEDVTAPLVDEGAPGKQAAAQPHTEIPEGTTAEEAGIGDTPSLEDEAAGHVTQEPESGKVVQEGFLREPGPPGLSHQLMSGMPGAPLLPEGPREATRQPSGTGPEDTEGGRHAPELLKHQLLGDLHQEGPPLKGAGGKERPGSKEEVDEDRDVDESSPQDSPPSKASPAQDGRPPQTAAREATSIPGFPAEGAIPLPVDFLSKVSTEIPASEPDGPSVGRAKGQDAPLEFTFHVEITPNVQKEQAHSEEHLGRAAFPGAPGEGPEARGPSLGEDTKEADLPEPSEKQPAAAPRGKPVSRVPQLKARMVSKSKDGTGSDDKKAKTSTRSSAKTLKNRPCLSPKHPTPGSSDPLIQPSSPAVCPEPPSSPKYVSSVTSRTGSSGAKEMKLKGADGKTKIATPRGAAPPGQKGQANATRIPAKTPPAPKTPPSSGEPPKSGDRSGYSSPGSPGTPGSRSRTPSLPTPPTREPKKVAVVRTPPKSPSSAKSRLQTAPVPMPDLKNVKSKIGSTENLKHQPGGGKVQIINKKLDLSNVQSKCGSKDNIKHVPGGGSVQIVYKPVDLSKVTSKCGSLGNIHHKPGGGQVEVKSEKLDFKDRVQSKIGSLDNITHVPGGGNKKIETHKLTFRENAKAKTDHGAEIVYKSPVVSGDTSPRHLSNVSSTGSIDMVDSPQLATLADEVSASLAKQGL

Mus musculus [7] = species on record: Mus musculus; assay: %Compound removed from ddY mouse brain after 30 mins; format: ADME, organism-based; details: in vivo, 0.5 h
Mus musculus [8] = assay: Ratio for drug uptake in iv dosed ddY mouse brain after 2 mins to after 30 mins; format: ADME, organism-based; details: in vivo
[9] = Partition coefficient, log P at pH 7.4; format: physicochemical; details: octanol/water

T1 sequence (P05067 whole entry): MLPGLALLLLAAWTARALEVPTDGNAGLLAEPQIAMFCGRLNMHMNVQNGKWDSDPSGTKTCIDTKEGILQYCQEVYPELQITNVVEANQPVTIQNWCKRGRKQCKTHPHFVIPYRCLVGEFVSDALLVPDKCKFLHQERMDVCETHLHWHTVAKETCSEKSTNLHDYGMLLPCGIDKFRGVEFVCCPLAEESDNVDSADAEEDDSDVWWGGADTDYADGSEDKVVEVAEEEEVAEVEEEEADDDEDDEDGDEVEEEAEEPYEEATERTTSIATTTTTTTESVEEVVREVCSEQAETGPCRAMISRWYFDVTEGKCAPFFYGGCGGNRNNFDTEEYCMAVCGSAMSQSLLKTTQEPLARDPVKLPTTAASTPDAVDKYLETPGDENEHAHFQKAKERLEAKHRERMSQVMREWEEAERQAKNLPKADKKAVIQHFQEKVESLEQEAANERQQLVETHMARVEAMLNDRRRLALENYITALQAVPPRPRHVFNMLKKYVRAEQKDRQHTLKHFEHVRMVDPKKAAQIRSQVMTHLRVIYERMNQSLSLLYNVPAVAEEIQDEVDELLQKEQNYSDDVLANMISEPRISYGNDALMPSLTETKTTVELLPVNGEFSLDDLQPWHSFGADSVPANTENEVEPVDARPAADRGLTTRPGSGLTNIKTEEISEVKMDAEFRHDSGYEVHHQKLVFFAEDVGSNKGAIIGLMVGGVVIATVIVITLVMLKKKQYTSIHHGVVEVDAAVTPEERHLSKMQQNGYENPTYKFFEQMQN

COc1ccc2oc(-c3ccc(N(C)C)cc3)cc2c1
Ki [1]: 12 nM

COc1ccc2oc(-c3ccc(N)cc3)cc2c1
Ki [1]: 2.3 nM

CN(C)c1ccc(-c2cc3cc(O)ccc3o2)cc1
Ki [1]: 2.8 nM

CNc1ccc(-c2cc3cc(OC)ccc3o2)cc1
Ki [1]: 1.3 nM

CNc1ccc(-c2cc3cc(O)ccc3o2)cc1
Activity [2]: Active
Activity [3]: Active
Ki [1]: 0.7 nM
Activity [4]: Active
Activity [5]: Active
Activity [6]: Active

Nc1ccc(-c2cc3cc(O)ccc3o2)cc1
Ki [1]: 11.5 nM

[11CH3]Nc1ccc(-c2cc3cc(O)ccc3o2)cc1
washout (Mus musculus [7]): 90%
Ratio (Mus musculus [8]): 0.07
logD [9]: 2.36

Reference: ChEMBL document CHEMBL1147646, “Novel benzofuran derivatives for PET imaging of beta-amyloid plaques in Alzheimer's disease brains” (J Med Chem, 2006)
